Test results as given in ChEMBL document CHEMBL4425095, “Novel Cephalosporins Selectively Active on Nonreplicating Mycobacterium tuberculosis” (J Med Chem, 2016).
Values after ≈ are worked out from the molar mass of the structure shown. Active and inactive are the calls of the source. No cut-off for these calls is given here.

How the values were obtained:
[1] = system: Mycobacterium tuberculosis; test: Bactericidal activity against wild-type non-replicating Mycobacterium tuberculosis H37Rv at 1 to 100 ug/ml incubated for 7 days measured at OD580 = 0.1 in presence of 1 mM NaNO2; format: functional, organism-based
In short: (§1)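 Wild-type H37Rv resuspended at OD580 0.1 in nonreplicating medium with NaNO2 at 0–1 mM, one plate per nitrite level. Exposed to compound for 7 days, then standard outgrowth assay to estimate survivors.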

[2] = system: Mycobacterium tuberculosis; test: Bactericidal activity against wild-type non-replicating Mycobacterium tuberculosis H37Rv at 1 to 100 ug/ml incubated for 7 days measured at OD580 = 0.1 in presence of up to 0.5 mM NaNO2; format: functional, organism-based; in short: as §1
[3] = Stability in pH 7.4 phosphate buffer solution assessed as parent compound remaining at 5 to 50 ug/ml at 37 degC measured every 12 hrs up to 144 hrs by LC-MS analysis; format: physicochemical
In short: (§2)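 Compound at 50 μg/mL in cell-free PBS pH 7.4, or nonreplicating medium pH 5.0 (BSA, tyloxapol, lysine, pantothenate omitted) with or without 0.5 mM NaNO2. Poorly soluble compounds at 5 μg/mL in 50:50 acetonitrile mixtures, pH readjusted to 5.0.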

[4] = system: Mycobacterium tuberculosis; test: Bactericidal activity against wild-type non-replicating Mycobacterium tuberculosis H37Rv assessed as log reduction in CFU at 3 to 10 ug/ml incubated for 7 days measured at OD580 = 0.01 by charcoal agar resazurin assay; format: functional
In short: (§3)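 Nonreplicating wild-type H37Rv at OD580 0.01 exposed to compound for 7 days. Survivors serially diluted in PBS-tyloxapol and plated on 7H11-OADC agar; colonies counted at ~3 weeks. Limit of detection 1 colony from 10 μL undiluted sample; triplicates, one of two experiments.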

[5] = system: BMDM; test: Cytotoxicity against C57BL6 mouse primary BMDM infected with wild-type non-replicating Mycobacterium tuberculosis H37Rv assessed as cell morphological changes at 100 ug/ml after 4 days; format: cell-based; settings: 96 h
In short: (§4)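 Bone marrow macrophages (~1×10^5) from 8-week female C57Bl6 mice grown in DMEM/10% FBS/10% L-cell medium, with or without 50 ng/mL mouse IFNγ. Infected with H37Rv at MOI 1–5 for 4 h, washed, then given 100 μg/mL compound in 1% DMSO for 3 or 4 days. Lysed in 0.5% Triton X-100, CFU counted on 7H11-OADC agar; morphology observed.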

[6] = Permeability of compound by PAMPA; format: ADME; settings: read-out: permeability
In short: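 PAMPA membrane permeability by a contract lab; reported as mean Pe (10^-6 cm/s) and log Pe.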

[7] = Intrinsic clearance in human liver microsomes assessed per mg protein measured up to 60 mins; format: ADME, Microsome; settings: 1 h
In short: (§5)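 Mouse and human liver microsomal stability run by a contract lab in triplicate.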

[8] = system: Candida albicans; test: Antifungal activity against replicating Candida albicans measured at OD580 = 0.01; format: functional
In short: (§6)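 Replicating organisms in the paper's earlier-described bacteriologic medium; 200 μL of cells at OD580 0.01 exposed to DMSO vehicle or drug in 96-well plates; growth read by optical density.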

[9] = Stability in pH 5 non-replicating medium containing 0.5 mM NaNO2 assessed as parent compound remaining at 5 to 50 ug/ml at 37 degC measured every 12 hrs up to 144 hrs by LC-MS analysis; format: physicochemical; settings: buffer; in short: as §2
[10] = Stability in mouse liver microsomes assessed as compound metabolism up to 60 mins; format: ADME, Microsome; settings: 1 h; in short: as §5
[11] = system: Pseudomonas aeruginosa; test: Antibacterial activity against replicating Pseudomonas aeruginosa measured at OD580 = 0.01; format: functional; in short: as §6
[12] = system: Mycobacterium tuberculosis; test: Bactericidal activity against wild-type non-replicating Mycobacterium tuberculosis H37Rv assessed as log reduction in CFU at 0.7 to 0.8 ug/ml incubated for 7 days measured at OD580 = 0.01 by charcoal agar resazurin assay; format: functional; in short: as §3
[13] = Solubility of compound in pH 7.4 solution measured after shaking for 4 hrs; format: physicochemical
In short: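 Solubility at pH 7.4 determined after shaking at room temperature for 4 h.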

[14] = system: Staphylococcus aureus; test: Antibacterial activity against replicating Staphylococcus aureus measured at OD580 = 0.01; format: functional; in short: as §6
[15] = system: Mycolicibacterium smegmatis; test: Antibacterial activity against replicating Mycobacterium smegmatis measured at OD580 = 0.01; format: functional; in short: as §6
[16] = Stability in CD-1 mouse plasma assessed as drug transformation at 1 ug/ml measured at <5 mins by LC-MS analysis; format: ADME, cell-free
[17] = system: Mycobacterium tuberculosis; test: Bactericidal activity against wild-type non-replicating Mycobacterium tuberculosis H37Rv assessed as drug tolerance development at 3 to 10 ug/ml incubated for 7 days measured at OD580 = 0.01 by charcoal agar resazurin assay; format: functional, organism-based
[18] = Half life in mouse liver microsomes; format: ADME, Microsome; in short: as §5
[19] = system: Mycobacterium tuberculosis; test: Bactericidal activity against wild-type non-replicating Mycobacterium tuberculosis H37Rv assessed as log reduction in CFU incubated for 7 days measured at OD580 = 0.01 in presence of 0.5 mM NaNO2 by charcoal agar resazurin assay; format: functional, organism-based
In short: (§7)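 Nonreplicating wild-type H37Rv at OD580 0.1 or 0.01 treated 7 days with or without 0.5 mM NaNO2. 10 μL spotted onto 7H11-OADC-charcoal agar and incubated 7–10 days at 37 °C. Developed with Alamar blue:Tween80 1:1 for 1 h; fluorescence read at ex 530/em 590. Complete loss of fluorescence taken as ≥2–3 log10 CFU reduction.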

[20] = Stability of compound in pH 7 solution assessed as parent compound remaining incubated for 4 hrs at 37 degC; format: physicochemical
[21] = system: Mycobacterium tuberculosis; test: Bactericidal activity against wild-type non-replicating Mycobacterium tuberculosis H37Rv at 1 to 100 ug/ml incubated for 7 days measured at OD580 = 0.1 in presence of 0.06 to 1 mM NaNO2; format: functional, organism-based; in short: as §1
[22] = Stability of compound in pH 2 solution assessed as parent compound remaining incubated for 4 hrs at 37 degC; format: physicochemical; settings: read-out: Stability
In short: (§8)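 Percent parent compound remaining after 4 h incubation at 37 °C at the stated pH.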

[23] = Half life in human liver microsomes; format: ADME, Microsome; in short: as §5
[24] = Cytotoxicity against human HepG2 cells assessed as reduction in cell viability after 2 days by Celltiter-Glo reagent based assay; settings: read-out: LD50
In short: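 HepG2 cells in DMEM with 10% FBS, pyruvate, glutamine and nonessential amino acids. Seeded at 3000 cells/well and exposed 2 days to compound or vehicle (≤1% DMSO final). Reported as LD50.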

[25] = system: Mycobacterium tuberculosis; test: Bactericidal activity against wild-type non-replicating Mycobacterium tuberculosis H37Rv incubated for 7 days measured at OD580 = 0.01 in absence of NaNO2 by charcoal agar resazurin assay; format: functional, organism-based; in short: as §7
[26] = system: Escherichia coli; test: Antibacterial activity against replicating Escherichia coli measured at OD580 = 0.01; format: functional; in short: as §6
[27] = system: Mycobacterium tuberculosis; test: Bactericidal activity against wild-type replicating Mycobacterium tuberculosis H37Rv assessed as reduction in CFU in presence of beta-lactamase inhibitor clavulanate; format: functional, organism-based
[28] = system: Mycobacterium tuberculosis; test: Bactericidal activity against wild-type non-replicating Mycobacterium tuberculosis H37Rv infected in recombinant mouse IFN-gamma stimulated C57BL6 mouse primary BMDM assessed as log reduction in CFU at 100 ug/ml incubated for 4 days by charcoal agar resazurin assay; format: functional; in short: as §4
[29] = Stability of compound in pH 12 solution assessed as parent compound remaining incubated for 4 hrs at 37 degC; format: physicochemical; settings: read-out: Stability; in short: as §8
[30] = Half life in human plasma at 1 ug/ml by LC-MS analysis; format: ADME, cell-free
[31] = system: Mycobacterium tuberculosis; test: Bactericidal activity against wild-type non-replicating Mycobacterium tuberculosis H37Rv assessed as log reduction in CFU incubated for 7 days measured at OD580 = 0.1 in presence of 0.5 mM NaNO2 by charcoal agar resazurin assay; format: functional, organism-based; in short: as §7
[32] = system: Mycobacterium tuberculosis; test: Bactericidal activity against wild-type non-replicating Mycobacterium tuberculosis H37Rv assessed as reduction in CFU at 0.1 to 100 ug/ml incubated for 7 days measured at OD580 = 0.01 in presence of beta-lactamase inhibitor clavulanate by charcoal agar resazurin assay; format: functional, organism-based
[33] = Stability in pH 5 non-replicating medium assessed as parent compound remaining at 5 to 50 ug/ml at 37 degC measured every 12 hrs up to 144 hrs by LC-MS analysis; format: physicochemical; settings: buffer; in short: as §2
[34] = system: Mycobacterium tuberculosis; test: Bactericidal activity against wild-type non-replicating Mycobacterium tuberculosis H37Rv multi-stress model incubated for 7 days measured at OD580 = 0.01 by charcoal agar resazurin assay; format: functional, organism-based; in short: as §7
[35] = system: Mycobacterium tuberculosis; test: Bactericidal activity against wild-type non-replicating Mycobacterium tuberculosis H37Rv infected in recombinant mouse IFN-gamma stimulated C57BL6 mouse primary BMDM assessed as log reduction in CFU at 100 ug/ml incubated for 3 days by charcoal agar resazurin assay; format: functional; in short: as §4
[36] = system: BMDM; test: Cytotoxicity against C57BL6 mouse primary BMDM infected with wild-type non-replicating Mycobacterium tuberculosis H37Rv assessed as cell morphological changes at 100 ug/ml after 3 days; format: cell-based; settings: 72 h; in short: as §4
[37] = system: Mycobacterium tuberculosis; test: Potentiation of meropenem-induced bactericidal activity against wild-type replicating Mycobacterium tuberculosis H37Rv assessed as decrease in MIC90 relative to control; format: functional

| Compound | LCK [4] | Papp [6] | CLH [7] | MIC90 [8] | Stability [9] | Stability [10] | MIC90 [11] | Activity [12] | solubility at 4 h [13] | MIC90 [14] | MIC90 [15] | Stability [16] | Activity [17] | t1/2 [18] | Activity [19] | remaining at 4 h [22] | t1/2 [23] | CC50 at 48 h [24] | Activity [25] | MIC90 [26] | other results |
| --- | --- | --- | --- | --- | --- | --- | --- | --- | --- | --- | --- | --- | --- | --- | --- | --- | --- | --- | --- | --- | --- |
| CO[C@H]1/C=C/O[C@@]2(C)Oc3c(C)c(O)c4c(O)c(c(/C=N/N5CCN(C)CC5)c(O)c4c3C2=O)NC(=O)/C(C)=C\C=C\[C@H](C)[C@H](O)[C@@H](C)[C@@H](O)[C@@H](C)[C@H](OC(C)=O)[C@@H]1C |  |  |  |  |  |  |  |  |  |  |  |  |  |  |  |  |  |  |  |  | Activity [1]: Active; Activity [2]: inactive |
| CCCOC(=O)C1=C(C)CS[C@@H]2[C@H](NC(=O)COc3ccccc3)C(=O)N12 | >=3.4 | 7.28 ×10⁻⁶ cm/s | 8.07 µL/min | > 100 µg/mL | 100% | Unstable | > 100 µg/mL | 2 deltalog10CFU/ml | 22.7 to 23 µM (≈ 8.86 to 8.98 µg/mL) | > 100 µg/mL | > 100 µg/mL | Unstable | Active | < 5 min | Dose-dependent effect | 100 to 110% | 1.44 h | 75.7 to 100 µg/mL (≈ 194 to 256 µM) | Active | > 100 µg/mL | Stability [3]: 80%; Activity [5]: Non-Toxic; Stability ([20]; buffer, pH 7, 4 h): 133%; Activity [21]: Active; Activity [27]: inactive; Activity [28]: 1 - 2 deltalog10CFU/ml; remaining at 4 h [29]: 0%; t1/2 [30]: 2 to 3 h; Activity [31]: Dose-dependent effect; Activity [32]: Active; Stability [33]: 100% |
| CC1=C(C(=O)O)N2C(=O)[C@@H](NC(=O)[C@H](N)c3ccccc3)[C@H]2SC1 [CEPHALEXIN ANHYDROUS] |  |  |  |  |  |  |  |  |  |  |  |  |  |  |  |  |  |  |  |  | Activity [34]: inactive |
| CC1=C(c2nc(C)no2)N2C(=O)[C@@H](NC(=O)COc3ccccc3)[C@H]2SC1 | >=3.4 | 13.4 ×10⁻⁶ cm/s | 9.13 µL/min | > 100 µg/mL | Stable | Unstable | > 100 µg/mL | 2 deltalog10CFU/ml | 83.7 to 84 µM (≈ 32.3 to 32.5 µg/mL) | > 100 µg/mL | > 100 µg/mL | Unstable | Active | < 5 min | Dose-dependent effect | 100 to 102% | 1.27 h | > 100 µg/mL | Active | > 100 µg/mL | Activity [35]: 1 - 2 deltalog10CFU/ml; remaining at 4 h ([20]; pH 7 solution, pH 7, read-out: Stability): 101%; Activity [36]: Non-Toxic; remaining at 4 h [29]: 0%; t1/2 [30]: 2 to 3 h; Activity [31]: Dose-dependent effect |
| O=C(O)[C@H]1/C(=C/CO)O[C@@H]2CC(=O)N21 [CLAVULANIC ACID] |  |  |  |  |  |  |  |  |  |  |  |  |  |  |  |  |  |  |  |  | fold change (FC) [37]: 4 |
